In ChEMBL document CHEMBL1152300, “Ligand specificity of constitutive androstane receptor as probed by induced-fit docking and mutagenesis” (J Med Chem, 2008):

Experiments:
[1] = target: T1, Nuclear receptor subfamily 1 group I member 3 (Mus musculus, UniProt O35627, F171L); test: Enhancement of nuclear co-repressor receptor binding to mouse CAR F171L mutant […] at 10 uM by yeast two-hybrid assay; type: cell-based
Procedure, shortened: (§1)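 Yeast two-hybrid: yeast expressing wild-type or mutant mouse CAR LBD plus SRC-1 or NCoR, selected on SD medium lacking Leu and Trp. Pooled colonies treated with DMSO or test chemical for 3.5 h. β-Galactosidase normalized to cell density. SRC-1 reference: wild-type + DMSO = 100. NCoR reference: 10 µM androstenol = 100. Mean ± SD, two independent determinations, each in triplicate.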

[2] = target: T2, Nuclear receptor subfamily 1 group I member 3 (Mus musculus, UniProt O35627, T350M); test: Enhancement of steroid receptor coactivator 1 binding to mouse CAR T350M mutant […] at 10 uM by yeast two-hybrid assay; type: cell-based; procedure, shortened: as §1
T2 sequence (O35627 whole entry T350M): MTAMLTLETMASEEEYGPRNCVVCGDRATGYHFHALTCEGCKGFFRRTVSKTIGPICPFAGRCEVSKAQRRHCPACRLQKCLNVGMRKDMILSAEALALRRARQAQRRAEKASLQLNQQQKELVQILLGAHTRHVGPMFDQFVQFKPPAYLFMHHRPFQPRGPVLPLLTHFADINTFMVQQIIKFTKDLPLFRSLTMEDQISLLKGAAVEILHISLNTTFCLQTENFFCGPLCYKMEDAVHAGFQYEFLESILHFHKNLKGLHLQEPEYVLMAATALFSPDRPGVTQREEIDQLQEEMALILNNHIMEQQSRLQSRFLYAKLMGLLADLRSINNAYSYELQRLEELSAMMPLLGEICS

[3] = target: T3, Nuclear receptor subfamily 1 group I member 3 (Mus musculus, UniProt O35627, L212A); test: Activation of mouse CAR L212A mutant expressed in HEK293 cells at 1 uM by mammalian one-hybrid assay; type: cell-based; conditions: hek293, 1 µM
T3 sequence (O35627 whole entry L212A, the tested form may be a part): as the sequence (O35627 whole entry T350M) above, with L212A, M350T counted along it
Procedure, shortened: (§2)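 GAL4 DBD fused to mouse CAR LBD (residues 118-358), wild type or point mutant, cotransfected with UASx4-tk-luc reporter and pCMVβ into HEK293 cells. Cells cultured with DMSO (0.1% v/v) or compound (final 1, 2 or 10 µM). Lysed 24 h post-transfection. Luciferase normalized to β-galactosidase, expressed relative to empty GAL4 vector (=1.0). Mean ± SD, three independent experiments.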

[4] = target: T2, Nuclear receptor subfamily 1 group I member 3; test: Decrease in steroid receptor coactivator 1 binding to mouse CAR T350M mutant […] at 1 uM by yeast two-hybrid assay; type: cell-based; conditions: read-out: Activity
Procedure, shortened: (§3)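 Yeast expressing wild-type or mutant mouse CAR LBD plus SRC-1, selected on SD plates lacking leucine and tryptophan. Pooled colonies treated with DMSO or compound for 3.5 h. β-Galactosidase activity normalized to cell density. Reference is wild-type CAR + SRC-1 with DMSO (=100). Mean ± SD of two independent determinations, each in triplicate.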

[5] = target: T4, Nuclear receptor subfamily 1 group I member 3 (Mus musculus, UniProt O35627, F171A); test: Effect on nuclear co-repressor receptor binding to mouse CAR F171A mutant […] at 1 uM by yeast two-hybrid assay; type: cell-based
T4 sequence (O35627 whole entry F171A): as the sequence (O35627 whole entry T350M) above, with F171A, M350T counted along it
Procedure, shortened: as §3, with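 “NCoR,” for “SRC-1,”, “10 µM androstenol” for “wild-type CAR + SRC-1 with DMSO”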

[6] = target: T5, Nuclear receptor subfamily 1 group I member 3 (Mus musculus, UniProt O35627, S251L); test: Decrease in mouse CAR S251L mutant activation expressed in HEK293 cells at 1 uM by mammalian one-hybrid assay; type: cell-based; conditions: read-out: Activity; procedure, shortened: as §2
T5 sequence (O35627 whole entry S251L): as the sequence (O35627 whole entry T350M) above, with S251L, M350T counted along it

[7] = target: Nuclear receptor subfamily 1 group I member 3 (Mus musculus, UniProt O35627, Y336A); test: Decrease in steroid receptor coactivator 1 binding to mouse CAR Y336A mutant […] at 1 uM by yeast two-hybrid assay; type: cell-based; conditions: read-out: Activity; procedure, shortened: as §3
Sequence of Nuclear receptor subfamily 1 group I member 3 (Mus musculus, UniProt O35627, Y336A) (O35627 whole entry Y336A): as the sequence (O35627 whole entry T350M) above, with Y336A, M350T counted along it

[8] = target: T6, Nuclear receptor subfamily 1 group I member 3 (Mus musculus, UniProt O35627, N175A); test: Effect on nuclear co-repressor receptor binding to mouse CAR N175A mutant […] at 1 uM by yeast two-hybrid assay; type: cell-based; conditions: read-out: Activity
T6 sequence (O35627 whole entry N175A): as the sequence (O35627 whole entry T350M) above, with N175A, M350T counted along it
Procedure, shortened: as §3, with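 “NCoR,” for “SRC-1,”, “10 µM androstenol” for “wild-type CAR + SRC-1 with DMSO”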

[9] = target: T7, mouse CAR (NR1I3), wild type (Mus musculus, UniProt O35627); test: Decrease in wild type mouse CAR activation expressed in HEK293 cells at 10 uM by mammalian one-hybrid transactivation assay; type: cell-based; conditions: HEK293 cells expressing wild type mouse CAR, read-out: Activity; procedure, shortened: as §2
T7 sequence (O35627 whole entry): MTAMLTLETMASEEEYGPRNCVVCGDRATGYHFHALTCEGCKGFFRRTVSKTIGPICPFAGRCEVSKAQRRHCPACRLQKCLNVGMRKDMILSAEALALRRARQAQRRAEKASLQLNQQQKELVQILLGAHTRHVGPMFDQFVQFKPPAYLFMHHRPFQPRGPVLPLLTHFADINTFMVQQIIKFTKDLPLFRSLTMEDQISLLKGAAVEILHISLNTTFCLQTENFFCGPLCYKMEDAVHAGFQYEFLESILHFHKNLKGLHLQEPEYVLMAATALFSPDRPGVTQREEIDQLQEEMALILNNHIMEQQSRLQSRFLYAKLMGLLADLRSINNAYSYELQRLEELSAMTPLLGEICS

[10] = target: T4, Nuclear receptor subfamily 1 group I member 3; test: Effect on nuclear co-repressor receptor binding to mouse CAR F171A mutant […] at 2 uM by yeast two-hybrid assay; type: cell-based; conditions: read-out: Activity; procedure, shortened: as §1
[11] = target: Nuclear receptor subfamily 1 group I member 3 (Mus musculus, UniProt O35627, L353A); test: Effect on steroid receptor coactivator 1 binding to mouse CAR L353A mutant […] at 2 uM by yeast two-hybrid assay; type: cell-based; conditions: read-out: Activity; procedure, shortened: as §1
Sequence of Nuclear receptor subfamily 1 group I member 3 (Mus musculus, UniProt O35627, L353A) (O35627 whole entry L353A): as the sequence (O35627 whole entry T350M) above, with M350T, L353A counted along it

[12] = target: Nuclear receptor subfamily 1 group I member 3 (Mus musculus, UniProt O35627, I252L); test: Effect on steroid receptor coactivator 1 binding to mouse CAR I252L mutant […] at 2 uM by yeast two-hybrid assay; type: cell-based; conditions: read-out: Activity; procedure, shortened: as §1
Sequence of Nuclear receptor subfamily 1 group I member 3 (Mus musculus, UniProt O35627, I252L) (O35627 whole entry I252L): as the sequence (O35627 whole entry T350M) above, with I252L, M350T counted along it

[13] = target: T6, Nuclear receptor subfamily 1 group I member 3; test: Decrease in nuclear co-repressor receptor binding to mouse CAR N175A mutant […] at 2 uM by yeast two-hybrid assay; type: cell-based; conditions: read-out: Activity; procedure, shortened: as §1
[14] = target: T3, Nuclear receptor subfamily 1 group I member 3; test: Decrease in nuclear co-repressor receptor binding to mouse CAR L212A mutant […] at 2 uM by yeast two-hybrid assay; type: cell-based; conditions: read-out: Activity; procedure, shortened: as §1
[15] = target: T8, Nuclear receptor subfamily 1 group I member 3 (Mus musculus, UniProt O35627, L253F); test: Decrease in nuclear co-repressor receptor binding to mouse CAR L253F mutant […] at 2 uM by yeast two-hybrid assay; type: cell-based; conditions: read-out: Activity; procedure, shortened: as §1
T8 sequence (O35627 whole entry L253F): as the sequence (O35627 whole entry T350M) above, with L253F, M350T counted along it

[16] = target: T8, Nuclear receptor subfamily 1 group I member 3; test: Decrease in mouse CAR L253F mutant activation expressed in HEK293 cells at 2 uM by mammalian one-hybrid assay; type: cell-based; conditions: read-out: Activity
Procedure, shortened: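 GAL4-DBD fused to mouse CAR LBD (residues 118-358), wild-type or point mutant, cotransfected with UASx4-tk-luc reporter and pCMVβ into HEK293 cells. Cells were exposed to final 1 µM, 2 µM or 10 µM test chemical, or 0.1% v/v DMSO, for 24 h after transfection. Luciferase was normalized to β-galactosidase and set against empty GAL4 vector (=1.0). Mean ± standard deviation, three independent experiments.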

[17] = target: T5, Nuclear receptor subfamily 1 group I member 3; test: Decrease in nuclear co-repressor receptor binding to mouse CAR S251L mutant […] at 2 uM by yeast two-hybrid assay; type: cell-based; design: scale not given: the % may be the effect or the level left; procedure, shortened: as §1
[18] = target: T1, Nuclear receptor subfamily 1 group I member 3; conditions: HEK293, mouse
[19] = target: T6, Nuclear receptor subfamily 1 group I member 3; test: Decrease in steroid receptor coactivator 1 binding to mouse CAR N175A mutant […] at 10 uM by yeast two-hybrid assay; type: cell-based; conditions: read-out: Activity; procedure, shortened: as §3

T1 sequence (O35627 whole entry F171L, the tested form may be a part): as the sequence (O35627 whole entry T350M) above, with F171L, M350T counted along it

Compound: COc1ccc(C(=O)CCCc2ccccc2)cc1
- Activity [1]: >= 50%

Compound: COc1ccccc1CC(CC(=O)Cc1ccccc1)OC (centres undefined)
- Activity [2]: > 50%

Compound: Clc1cnc(Oc2ccc(Oc3ncc(Cl)cc3Cl)cc2)c(Cl)c1
- Activity [3]: < 50%
- inhibition at 1 µM [4]: ≥ 50%
- Activity [5]: < 50%
- inhibition at 1 µM [6]: < 50%
- inhibition at 1 µM [7]: ≥ 50%
- activity at 1 µM [8]: < 50%

Compound: C[C@]12CC[C@@H](O)C[C@@H]1CC[C@@H]1[C@@H]2CC[C@]2(C)C=CC[C@@H]12 [ANDROSTENOL]
- inhibition at 10 µM [9]: > 60%

Compound: Clc1ccccc1C(c1ccccc1)(c1ccccc1)n1ccnc1 [CLOTRIMAZOLE]
- activity at 2 µM [10]: < 50%
- activity at 2 µM [11]: < 50%
- activity at 2 µM [12]: < 50%
- inhibition at 2 µM [13]: < 50%
- inhibition at 2 µM [14]: ≥ 50%
- inhibition at 2 µM [15]: ≥ 50%
- inhibition at 2 µM [16]: 50%
- Activity [17]: >= 50%

Compound: COc1ccc(C(c2ccc(OC)cc2)C(Cl)(Cl)Cl)cc1 [METHOXYCHLOR]
- activity at 10 µM [18]: < 50%
- inhibition at 10 µM [19]: ≥ 50%
